Measurements from different studies.
Protocols differ between the studies behind these lines.
Target: Mitogen-activated protein kinase kinase kinase 10 (MAP3K10, Homo sapiens, UniProt Q02779)

SMILES	observed	method	concentration	remaining binding
c1ccc(N2CCN(Cc3nc4ccccc4[nH]3)CC2)nc1	binding	competition with immobilised ligand	1 µM	93%
O=C(c1ccc(Nc2ncc(Cl)c(-c3cc4ccccc4s3)n2)cc1)N1CCC(N2CCCC2)CC1	binding	competition with immobilised ligand	1 µM	3.5%
N[C@H]1CCN(c2nccc(-c3cnn4ncccc34)n2)C1	binding		1 µM	92%
C=CC(=O)N1CCC(C(=O)NCC(=O)N2CCN(c3nc(-c4cnc(N)nc4C(F)F)nc(N4CCOCC4)n3)CC2)CC1	binding	competition with immobilised ligand	1 µM	99%
O=C(NCC1CCOCC1)c1n[nH]cc1NC(=O)c1c(F)cccc1F	binding	competition with immobilised ligand	1 µM	100%
COc1cnc(Nc2cccc(S(N)(=O)=O)c2)nc1N1CCN(c2ccccc2)CC1	binding	competition with immobilised ligand	1 µM	89%
O=C(c1ccc(Nc2nccc(-c3cc4ccccc4s3)n2)cc1)N1CCC(N2CCCC2)CC1	binding	competition with immobilised ligand	1 µM	21%
CN(CCCC(F)(F)F)c1nccc(-c2cnn3ncccc23)n1	binding		1 µM	0%
Cc1c(NC(=O)c2cc(C(N)=O)nc3cc(F)ccc23)c(C(F)(F)F)nn1Cc1ccc(C#N)cc1	cell-free assay	competition with immobilised ligand	1 µM	92%
CN(C)c1nccc(-c2cnn3ncccc23)n1	binding		1 µM	98%
Cc1cnc(Nc2ccc(C(=O)N3CCC(N4CCCC4)CC3)cc2)nc1-c1cc2ccccc2s1	binding	competition with immobilised ligand	1 µM	0%
Cc1cnn2ncc(-c3ccnc(N(C)C)n3)c2c1	binding		1 µM	100%
CCN1CCN(Cc2ccc(C(=O)Nc3ccc(C)c(Oc4ccc5c(c4)CC(=O)N5)c3)cc2C(F)(F)F)CC1	binding	competition with immobilised ligand	1 µM	100%
CN(C(=O)c1ccccc1)c1cc(N(C)c2ccc3c(c2)CCc2ccc(C(=O)NCCN4CCOCC4)cc2C3=O)ccc1F	cell-free assay	competition with immobilised ligand	1 µM	75%
CN(c1nccc(-c2cnn3ncccc23)n1)C1CC1	binding		1 µM	76%
O=c1nc(-c2ccccn2)sc2ccccc12	binding	competition with immobilised ligand	1 µM	100%
C[C@@H](c1ccc(-n2cnc3c(N)ncnc32)cc1)N1CCc2nn(C)c(Cc3ccccc3)c2C1=O	binding	competition with immobilised ligand	0.1 µM	82%
CN1CCN(c2cnc3c(C4CCN(C(=O)c5ccc(OC(F)(F)F)cc5N)CC4)ncnc3c2)CC1	cell-free assay	competition with immobilised ligand	1 µM	100%
FC(F)(F)Oc1cccc(-c2cnc3ccc(-c4ccncc4)nn23)c1	cell-free assay	competition with immobilised ligand	5 µM	58%
C[C@H](c1cccc(C#N)c1)n1cc(Cl)cc(C(N)=O)c1=N	cell-free assay	competition with immobilised ligand	1 µM	100%
c1cnn2ncc(-c3ccnc(N4CCC45COC5)n3)c2c1	binding		1 µM	100%
